Experimental findings from ChEMBL document CHEMBL1122179, “1-(alkylamino)isochromans: hypotensives with peripheral and central activities” (J Med Chem, 1982) are described below.

Assay [1] concerns Rattus norvegicus. Description: Delta BP refers to oral hypotensive activity of compound which is evaluated at 4 hr and 24 hr in restrained, normotensive conscious rats at a dose of 50 mg/kg; -11/-16. Type of assay: functional. In outline:
(§1)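 Female Sprague-Dawley rats, normotensive, restrained in a towel. Blood pressure was read directly via chronic indwelling aortic cannulas exteriorized at the nape, before and 4 and 24 h after an oral dose suspended in carboxymethylcellulose (10 mL/kg). Values from two animals were averaged at each time; a mean change of at least 5 mmHg was taken as significant (p < 0.05).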

The subject of assay [2] is Rattus norvegicus. Description: Delta BP refers to oral hypotensive activity of compound which is evaluated at 4 hr and 24 hr in restrained, normotensive conscious rats at a dose of 50 mg/kg; -24/-5. Format: functional. In a few lines: as §1
Assay [3] deals with Rattus norvegicus. Kind of assay: Delta BP refers to oral hypotensive activity of compound which is evaluated at 4 hr and 24 hr in restrained, normotensive conscious rats at a dose of 15 mg/kg; -13/-14. Format: functional. In outline:
as §1

Assay [4] relates to Rattus norvegicus. Kind of assay: Delta BP refers to oral hypotensive activity of compound which is evaluated at 4 hr and 24 hr in restrained, normotensive conscious rats at a dose of 50 mg/kg; -12/-5. Format: functional. In a few lines: as §1
Assay [5] relates to Rattus norvegicus. Description: Delta BP refers to oral hypotensive activity of compound which is evaluated at 4 hr and 24 hr in restrained, normotensive conscious rats at a dose of 50 mg/kg; -13/-10. Type of assay: functional. In outline:
as §1

Assay [6] has as its system Rattus norvegicus. Description: Delta BP refers to oral hypotensive activity of compound which is evaluated at 4 hr and 24 hr in restrained, normotensive conscious rats at a dose of 15 mg/kg; -24/-5. Format: functional. In a few lines:
as §1

The subject of assay [7] is Rattus norvegicus. Kind of assay: Delta BP refers to oral hypotensive activity of compound which is evaluated at 4 hr and 24 hr in restrained, normotensive conscious rats at a dose of 50 mg/kg; -26/-21. Format: functional. In a few lines:
as §1

For assay [8], the target named is T1, Adrenergic receptor alpha-2 (Rattus norvegicus, UniProt P22086+P19328+P22909).
T1 sequence (P22086 whole entry): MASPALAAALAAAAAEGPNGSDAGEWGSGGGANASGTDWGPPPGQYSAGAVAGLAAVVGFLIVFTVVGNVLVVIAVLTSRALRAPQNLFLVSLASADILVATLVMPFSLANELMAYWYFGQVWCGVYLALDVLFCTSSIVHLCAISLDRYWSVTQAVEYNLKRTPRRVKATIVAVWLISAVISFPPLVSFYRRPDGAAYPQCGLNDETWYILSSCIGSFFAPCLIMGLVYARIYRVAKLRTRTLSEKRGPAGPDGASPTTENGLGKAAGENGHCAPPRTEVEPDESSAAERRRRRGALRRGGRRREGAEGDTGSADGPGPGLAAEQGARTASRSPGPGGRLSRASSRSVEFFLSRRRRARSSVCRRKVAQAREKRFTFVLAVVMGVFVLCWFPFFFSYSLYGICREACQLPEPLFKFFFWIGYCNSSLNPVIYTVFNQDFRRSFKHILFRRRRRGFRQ
T1 sequence (P19328 whole entry): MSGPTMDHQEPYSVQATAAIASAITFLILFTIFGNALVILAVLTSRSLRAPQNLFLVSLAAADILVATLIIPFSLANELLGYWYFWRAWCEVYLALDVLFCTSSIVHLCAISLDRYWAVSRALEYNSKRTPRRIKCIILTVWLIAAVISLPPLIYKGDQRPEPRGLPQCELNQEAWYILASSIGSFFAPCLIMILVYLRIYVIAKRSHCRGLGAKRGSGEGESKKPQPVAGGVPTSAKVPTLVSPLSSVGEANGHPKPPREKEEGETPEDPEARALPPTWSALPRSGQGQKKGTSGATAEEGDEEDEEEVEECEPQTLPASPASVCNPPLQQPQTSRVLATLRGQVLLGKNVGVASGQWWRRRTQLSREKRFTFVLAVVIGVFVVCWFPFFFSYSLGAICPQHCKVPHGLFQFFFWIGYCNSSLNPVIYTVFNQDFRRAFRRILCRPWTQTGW
T1 sequence (P22909 whole entry): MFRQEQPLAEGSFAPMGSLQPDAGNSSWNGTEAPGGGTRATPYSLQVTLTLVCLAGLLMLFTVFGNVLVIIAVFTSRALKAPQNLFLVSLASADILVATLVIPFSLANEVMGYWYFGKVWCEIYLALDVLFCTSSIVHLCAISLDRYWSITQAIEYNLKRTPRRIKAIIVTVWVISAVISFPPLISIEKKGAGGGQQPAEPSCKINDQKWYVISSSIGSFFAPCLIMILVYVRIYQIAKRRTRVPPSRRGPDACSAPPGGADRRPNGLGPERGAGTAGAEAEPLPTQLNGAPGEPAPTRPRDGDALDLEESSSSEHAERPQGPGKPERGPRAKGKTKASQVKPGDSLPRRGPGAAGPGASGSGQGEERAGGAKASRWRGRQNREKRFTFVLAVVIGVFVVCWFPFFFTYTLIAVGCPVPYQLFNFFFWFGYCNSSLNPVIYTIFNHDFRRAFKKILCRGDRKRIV
Kind of assay: Compound was tested for the inhibition of [3H]clonidine binding Alpha-2 adrenergic receptor of crude rat brain membrane.

Assay [9] has as its target T2, Adrenergic receptor alpha-1 (Rattus norvegicus, UniProt P15823+P23944+P43140).
T2 sequence (P15823 whole entry): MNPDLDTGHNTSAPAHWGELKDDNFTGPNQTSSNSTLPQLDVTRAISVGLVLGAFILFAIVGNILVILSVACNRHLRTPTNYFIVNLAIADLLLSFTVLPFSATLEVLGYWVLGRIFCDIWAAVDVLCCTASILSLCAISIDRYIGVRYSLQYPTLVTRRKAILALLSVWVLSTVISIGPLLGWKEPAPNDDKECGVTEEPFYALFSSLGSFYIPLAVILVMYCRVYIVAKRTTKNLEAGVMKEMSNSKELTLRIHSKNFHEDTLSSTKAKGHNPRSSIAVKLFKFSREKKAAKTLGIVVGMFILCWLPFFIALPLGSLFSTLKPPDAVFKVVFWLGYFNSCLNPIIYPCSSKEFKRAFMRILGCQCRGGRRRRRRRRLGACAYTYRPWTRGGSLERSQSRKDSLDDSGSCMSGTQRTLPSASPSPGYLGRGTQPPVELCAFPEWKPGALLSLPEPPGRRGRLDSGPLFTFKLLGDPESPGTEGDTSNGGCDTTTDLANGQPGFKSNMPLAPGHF
T2 sequence (P23944 whole entry): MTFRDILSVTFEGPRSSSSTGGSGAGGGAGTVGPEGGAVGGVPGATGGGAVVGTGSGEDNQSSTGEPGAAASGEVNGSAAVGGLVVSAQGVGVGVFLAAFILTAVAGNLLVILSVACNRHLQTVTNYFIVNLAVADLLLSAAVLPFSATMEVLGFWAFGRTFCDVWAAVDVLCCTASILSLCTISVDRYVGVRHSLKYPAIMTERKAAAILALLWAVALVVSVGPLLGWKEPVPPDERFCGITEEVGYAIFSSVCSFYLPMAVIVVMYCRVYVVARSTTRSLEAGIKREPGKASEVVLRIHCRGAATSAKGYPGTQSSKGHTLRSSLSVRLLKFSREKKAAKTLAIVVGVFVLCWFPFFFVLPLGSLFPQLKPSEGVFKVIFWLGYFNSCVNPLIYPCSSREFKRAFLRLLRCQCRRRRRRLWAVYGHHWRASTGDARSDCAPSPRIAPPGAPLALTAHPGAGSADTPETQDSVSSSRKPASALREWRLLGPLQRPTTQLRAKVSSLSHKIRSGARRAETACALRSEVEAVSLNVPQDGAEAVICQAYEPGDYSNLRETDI
T2 sequence (P43140 whole entry): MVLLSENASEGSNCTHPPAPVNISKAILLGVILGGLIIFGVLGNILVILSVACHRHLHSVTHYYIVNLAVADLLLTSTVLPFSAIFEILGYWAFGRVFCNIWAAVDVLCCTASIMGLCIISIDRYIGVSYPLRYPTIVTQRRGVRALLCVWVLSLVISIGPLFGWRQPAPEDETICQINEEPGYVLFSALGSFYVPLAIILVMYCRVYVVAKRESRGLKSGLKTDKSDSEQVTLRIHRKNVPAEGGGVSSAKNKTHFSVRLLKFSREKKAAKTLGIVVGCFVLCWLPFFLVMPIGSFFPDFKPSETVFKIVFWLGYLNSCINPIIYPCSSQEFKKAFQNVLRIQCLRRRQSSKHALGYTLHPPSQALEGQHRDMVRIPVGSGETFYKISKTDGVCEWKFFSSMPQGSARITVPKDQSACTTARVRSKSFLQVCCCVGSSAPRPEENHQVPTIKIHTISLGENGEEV
Kind of assay: Compound was tested for the inhibition of [3H]prazosin binding […] adrenergic receptor of crude rat brain membrane.

For assay [10], the system named is Rattus norvegicus. Description: Delta BP refers to oral hypotensive activity of compound which is evaluated at 4 hr and 24 hr in restrained, normotensive conscious rats at a dose of 50 mg/kg; -16/-10. Format: functional. As to conditions: dose 15 mg/kg, in the assay text read “dose of 15 mg/kg” for “dose of 50 mg/kg”. In a few lines:
as §1

For assay [11], the system named is Rattus norvegicus. Kind of assay: Delta BP refers to oral hypotensive activity of compound which is evaluated at 4 hr and 24 hr in restrained, normotensive conscious rats at a dose of 50 mg/kg; -19/-19. Format: functional. In a few lines:
as §1

The test system of assay [12] is Rattus norvegicus. Kind of assay: Delta BP refers to oral hypotensive activity of compound which is evaluated at 4 hr and 24 hr in restrained, normotensive conscious rats at a dose of 50 mg/kg; -17/-9. Format: functional. In a few lines: as §1
Assay [13] relates to Rattus norvegicus. Description: Delta BP refers to oral hypotensive activity of compound which is evaluated at 4 hr and 24 hr in restrained, normotensive conscious rats at a dose of 50 mg/kg; -17/-20. Format: functional. In outline:
as §1

Assay [14] has as its system Rattus norvegicus. Kind of assay: Delta BP refers to oral hypotensive activity of compound which is evaluated at 4 hr and 24 hr in restrained, normotensive conscious rats at a dose of 50 mg/kg; 1/0. Format: functional. In outline:
as §1

For orientation: Ki means a measure of affinity in units of concentration, obtained from inhibition or displacement. Lower therefore signals a stronger hold on the target.

With `COc1cc2c(cc1OC)C(C)(CCCN1CCN(c3ccccn3)CC1)OCC2` (centres undefined), the Delta blood pressure with Rattus norvegicus [1] was -11 mmHg.

On to `COc1cc2c(cc1OC)C(CN1CCN(c3ccccc3C)CC1)OCC2` (centres undefined), for which the Delta blood pressure in the assay on Rattus norvegicus [2] is reported as -24 mmHg.

As for `COc1cc2c(cc1OC)C(CCN1CCN(c3ccccn3)CC1)OCC2` (centres undefined), the Delta blood pressure in the assay on Rattus norvegicus [3] is -13 mmHg; in the assay on Rattus norvegicus [4], -12 mmHg.

In the assay on Rattus norvegicus [5], `COc1cc2c(cc1OC)C(CCN1CCN(c3ccccc3)CC1)OCC2` (centres undefined) yielded a Delta blood pressure of -13 mmHg.

For `COc1cc2c(cc1OC)C(C)(CCCN1CCN(c3ccccc3C)CC1)OCC2` (centres undefined), the values for the Delta blood pressure with Rattus norvegicus [6] and in the assay with Rattus norvegicus [7] were -24 mmHg and -26 mmHg, respectively.

Turning to `COc1cc2c(cc1OC)C(CCN1CCN(c3ccc(F)cc3)CC1)OCCC2` (centres undefined), the Ki in assay [8] is on record as 307 nM; in assay [9], 4 nM.

With `COc1cc2c(cc1OC)C(CCCN1CCN(c3ccccc3)CC1)(c1ccc(F)cc1)OCC2` (centres undefined), the Delta blood pressure was -16 mmHg in the assay on Rattus norvegicus [10] and -19 mmHg with Rattus norvegicus [11].

Turning to `COc1cc2c(cc1OC)C(C)(CCN1CCN(c3ccccc3)CC1)OCC2` (centres undefined), the Delta blood pressure in the assay on Rattus norvegicus [12] is given as -17 mmHg.

`COc1cc2c(cc1OC)C(CCN1CCN(c3ccccc3C)CC1)OC(C)(C)C2` (centres undefined) gave a Delta blood pressure in the assay on Rattus norvegicus [13] of -17 mmHg.

Turning to `COc1cc2c(cc1OC)C(CCN1CCN(c3cccc(Cl)c3)CC1)OCC2` (centres undefined), the Delta blood pressure with Rattus norvegicus [14] turned out to be 1 mmHg.
